In ChEMBL document CHEMBL4680104, “Structure-Based Optimization of Small-Molecule Inhibitors for the β-Catenin/B-Cell Lymphoma 9 Protein-Protein Interaction” (J Med Chem, 2018):
Calls of active or inactive are those of the source. No cut-off for these calls is given here.

Tests used:
MDA-MB-231 = test: Cytotoxicity in human MDA-MB-231 cells assessed as reduction in cell viability incubated for 72 hrs by MTS assay; assay type: functional, cell-based; settings: MDA-MB-231, 72 h
Method in brief: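 Triple-negative breast cancer line seeded at 5 × 10^3 cells/well, held overnight at 37 °C, then exposed to inhibitor over a concentration range for 72 h. Viability read out with a fresh 1:19 mix of PMS (0.92 mg/mL) and MTS (2 mg/mL), incubated 3 h at 37 °C, A490 measured.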

SW480 = test: Cytotoxicity in human SW480 cells assessed as reduction in cell viability incubated for 72 hrs by MTS assay; assay type: functional, cell-based; settings: SW480, 72 h
Method in brief: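 Cells seeded at 5 × 10^3 cells/well, kept overnight at 37 °C, then exposed to inhibitors at various concentrations for 72 h. Viability read with a freshly mixed PMS (0.92 mg/mL) : MTS (2 mg/mL) reagent at 1:19, incubated 3 h at 37 °C, A490 measured. […] Triplicate; mean ± SD.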

[1] = target: T1, beta-catenin-B-cell lymphoma 9 protein complex (Homo sapiens, UniProt P35222); test: Inhibition of protein interaction between beta-catenin (unknown origin)/BCL9 in HEK293 cells transfected with beta-catenin assessed as reduction in Wnt/beta-catenin transactivation incubated for 24 hrs by Wnt-responsive TOP-Flash luciferase reporter assay; assay type: cell-based
T1 sequence (P35222 whole entry): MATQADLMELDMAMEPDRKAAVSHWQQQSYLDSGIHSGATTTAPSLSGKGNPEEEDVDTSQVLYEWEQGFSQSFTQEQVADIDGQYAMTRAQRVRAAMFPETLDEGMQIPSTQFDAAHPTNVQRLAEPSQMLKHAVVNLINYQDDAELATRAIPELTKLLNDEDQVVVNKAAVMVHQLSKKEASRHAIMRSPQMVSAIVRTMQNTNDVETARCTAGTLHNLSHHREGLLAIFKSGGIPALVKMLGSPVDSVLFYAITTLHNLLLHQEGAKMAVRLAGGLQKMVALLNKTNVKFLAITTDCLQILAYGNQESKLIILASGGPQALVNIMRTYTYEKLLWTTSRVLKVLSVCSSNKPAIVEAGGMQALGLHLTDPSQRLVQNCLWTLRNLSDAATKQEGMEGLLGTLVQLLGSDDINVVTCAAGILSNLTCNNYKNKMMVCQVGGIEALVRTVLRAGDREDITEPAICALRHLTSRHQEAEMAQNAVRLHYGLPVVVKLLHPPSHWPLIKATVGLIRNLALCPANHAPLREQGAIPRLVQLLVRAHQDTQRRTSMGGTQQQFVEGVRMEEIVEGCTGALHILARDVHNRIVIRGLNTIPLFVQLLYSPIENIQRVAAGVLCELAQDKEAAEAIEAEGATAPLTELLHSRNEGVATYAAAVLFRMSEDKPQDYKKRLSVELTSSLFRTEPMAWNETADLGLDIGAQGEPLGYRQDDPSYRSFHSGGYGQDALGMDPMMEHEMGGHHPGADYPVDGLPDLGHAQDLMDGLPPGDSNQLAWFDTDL
T1 sequence (O00512 whole entry): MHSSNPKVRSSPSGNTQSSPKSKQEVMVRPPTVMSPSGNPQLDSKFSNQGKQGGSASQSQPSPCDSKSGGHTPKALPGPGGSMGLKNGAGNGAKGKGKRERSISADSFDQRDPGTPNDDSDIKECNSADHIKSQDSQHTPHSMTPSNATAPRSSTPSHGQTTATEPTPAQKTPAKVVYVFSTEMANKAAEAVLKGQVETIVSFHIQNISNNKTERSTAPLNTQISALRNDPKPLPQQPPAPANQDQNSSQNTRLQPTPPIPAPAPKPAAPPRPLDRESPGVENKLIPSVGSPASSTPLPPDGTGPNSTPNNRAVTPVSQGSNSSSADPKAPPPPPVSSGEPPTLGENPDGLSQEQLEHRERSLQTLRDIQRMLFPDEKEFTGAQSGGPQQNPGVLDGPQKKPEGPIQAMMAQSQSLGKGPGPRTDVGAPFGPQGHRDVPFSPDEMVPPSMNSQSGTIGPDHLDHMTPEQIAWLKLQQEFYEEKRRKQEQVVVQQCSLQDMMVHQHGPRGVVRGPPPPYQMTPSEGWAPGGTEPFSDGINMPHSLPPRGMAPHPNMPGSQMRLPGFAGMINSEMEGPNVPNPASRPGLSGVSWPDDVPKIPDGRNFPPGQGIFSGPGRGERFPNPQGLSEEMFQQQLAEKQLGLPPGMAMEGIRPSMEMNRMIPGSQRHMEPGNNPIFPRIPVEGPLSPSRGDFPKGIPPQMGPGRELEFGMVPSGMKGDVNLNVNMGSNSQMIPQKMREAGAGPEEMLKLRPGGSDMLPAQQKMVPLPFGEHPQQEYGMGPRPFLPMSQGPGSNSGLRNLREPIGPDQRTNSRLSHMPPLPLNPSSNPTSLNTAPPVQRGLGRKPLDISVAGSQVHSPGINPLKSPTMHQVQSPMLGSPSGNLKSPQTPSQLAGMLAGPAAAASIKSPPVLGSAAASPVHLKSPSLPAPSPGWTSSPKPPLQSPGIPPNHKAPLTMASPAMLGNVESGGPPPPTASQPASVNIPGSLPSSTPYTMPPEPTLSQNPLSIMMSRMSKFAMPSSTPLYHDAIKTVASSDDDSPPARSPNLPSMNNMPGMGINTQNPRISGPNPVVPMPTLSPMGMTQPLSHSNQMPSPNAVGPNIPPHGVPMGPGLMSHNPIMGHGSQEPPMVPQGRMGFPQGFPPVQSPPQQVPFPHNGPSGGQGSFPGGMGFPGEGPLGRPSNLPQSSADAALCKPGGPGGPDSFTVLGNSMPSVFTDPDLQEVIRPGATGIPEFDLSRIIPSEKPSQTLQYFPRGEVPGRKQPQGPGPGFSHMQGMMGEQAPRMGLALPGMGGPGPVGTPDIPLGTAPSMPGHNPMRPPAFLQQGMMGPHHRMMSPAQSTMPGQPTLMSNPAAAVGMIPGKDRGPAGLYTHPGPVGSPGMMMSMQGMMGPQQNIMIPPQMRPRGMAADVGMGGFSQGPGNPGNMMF
Method in brief: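 HEK293 cells were cotransfected using FuGENE6 with 45 ng TOPFlash or FOPFlash reporter, 135 ng pcDNA3.1-β-catenin and 20 ng pCMV-RL normalization reporter. After 24 h in DMEM with 10% FBS at 37 °C, inhibitors or DMSO were added for 24 h. Reporter activity was read with a dual luciferase system, normalized, and compared with DMSO-treated cells. Triplicate.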

[2] = target: beta-catenin-B-cell lymphoma 9 protein complex (Homo sapiens) (UniProt P35222+O00512); test: Inhibition of protein interaction between beta-catenin (unknown origin)/BCL9 in human HEK293 cells transfected with beta-catenin assessed as reduction in Wnt/beta-catenin transactivation incubated for 24 hrs by Wnt-responsive FOP-Flash luciferase reporter assay

SMILES | IC50 (MDA-MB-231) [µM] | IC50 (SW480) [µM] | IC50 [1] [µM] | inhibition [2]
Cl.Cl.O=C(Nc1ccc(O[C@H]2CCNC2)c(-c2ccc(F)cc2)c1)c1ccc(O[C@H]2CCNC2)c(-c2ccc3ccsc3c2)c1 | 2.8 | 2 | 6.2 | Active
Cc1cc(F)ccc1-c1cc(NC(=O)c2ccc(O[C@H]3CCNC3)c(-c3ccc(F)c(F)c3)c2)ccc1O[C@H]1CCNC1.Cl.Cl | 4.1 | 0.9 |  | Active
Cl.Cl.O=C(Nc1ccc(O[C@H]2CCNC2)c(-c2ccc(F)cc2)c1)c1ccc(O[C@H]2CCNC2)c(C2CCC(C(F)(F)F)CC2)c1 (stereo not given in full) | 2.3 | 3.6 | 10 | Active
Cl.Cl.O=C(Nc1ccc(O[C@@H]2CCNC2)c(-c2cccc(-c3nn[nH]n3)c2)c1)c1ccc(O[C@H]2CCNC2)c(-c2ccc(F)c(F)c2)c1 | 73 | 41 | 25 | inactive
Cl.Cl.O=C(Nc1ccc(O[C@H]2CCNC2)c(-c2ccc(F)cc2)c1)c1ccc(O[C@H]2CCNC2)c(-c2ccc3cc(F)ccc3c2)c1 | 2.1 | 1.8 | 10 | Active
Cl.Cl.O=C(Nc1ccc(O[C@H]2CCNC2)c(-c2ccc(F)cc2)c1)c1cnc(O[C@H]2CCNC2)c(-c2ccc(F)c(F)c2)c1 | 3.6 | 3 | 22 | Active
Cl.Cl.O=C(Nc1ccc(O[C@H]2CCNC2)c(-c2ccc(F)cc2)c1)c1ccc(O[C@H]2CCNC2)c(-c2ccc(F)c(F)c2)c1 |  |  | 4.5 | Active
